Assay outcomes (PubChem BioAssay)
MEKK3 PB1 HTS: MEKK3-MEK5 PB1 interaction, increase or decrease; Q99759; bead-based flow cytometry, Alexa488-MEK5 binding to MEKK3; actives lie on both sides; 0 = blocked by unlabeled MEK5, 100 = vehicle; binding response (% of control), % at 10 µM; 290,000 compounds, 1.4% hits;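 active means binding response more than 3 SD above or below the average of its plate-row segment, actives on both sides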;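 further: Alexa488 bead fluorescence after subtracting the streptavidin-only scavenger bead signal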
Target sequence (Q99759 whole entry, looked up): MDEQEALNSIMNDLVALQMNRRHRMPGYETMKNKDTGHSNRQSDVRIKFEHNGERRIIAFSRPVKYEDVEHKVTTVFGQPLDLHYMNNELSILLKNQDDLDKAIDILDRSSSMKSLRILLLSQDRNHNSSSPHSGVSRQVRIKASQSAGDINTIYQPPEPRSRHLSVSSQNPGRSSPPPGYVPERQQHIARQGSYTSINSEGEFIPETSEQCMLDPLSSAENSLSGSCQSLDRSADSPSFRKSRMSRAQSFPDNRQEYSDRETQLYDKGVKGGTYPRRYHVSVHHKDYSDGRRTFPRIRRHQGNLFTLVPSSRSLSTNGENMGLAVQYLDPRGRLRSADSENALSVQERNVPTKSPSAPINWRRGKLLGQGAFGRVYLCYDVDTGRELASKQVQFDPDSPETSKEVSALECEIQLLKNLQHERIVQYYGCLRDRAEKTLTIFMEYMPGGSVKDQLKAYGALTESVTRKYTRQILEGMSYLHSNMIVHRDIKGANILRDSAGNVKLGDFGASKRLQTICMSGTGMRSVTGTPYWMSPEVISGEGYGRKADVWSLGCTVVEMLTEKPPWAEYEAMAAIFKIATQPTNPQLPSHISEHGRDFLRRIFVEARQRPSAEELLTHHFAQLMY
MEKK2 mut-MEK5: signal of MEK5 binding to mutant human MEKK2 PB1 domain. bead flow cytometry, Alexa488-MEK5 binding to MEKK2 mutant. percent response, % at 10 µM. 290,000 compounds, 0.35% hits. AID 1530; in the data active means percent response above about 24%, passing the limit was not always enough
Lipid droplet: hepatic lipid droplet formation modulation; 240,000 compounds, 0.4% hits; AML12 mouse hepatocytes, oleate lipid droplets, BODIPY imaging; inhibition, % at 6.5 µM;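 active means lipid droplet intensity inhibited by at least 50%, with more than 500 cells counted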
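Material: mouse AML12 hepatocyte cell line, fixed after treatment; Timing: compound with oleate, overnight; Technique: high-content imaging of BODIPY-stained droplets and DAPI nuclei; Probe or stimulus: oleate, 100 µM final; Dosing: compound at 6.5 µM only.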
MEKK2wt PB1 HTS: raises or lowers MEK5 binding to wildtype human MEKK2 PB1 domain; Q9Y2U5; binding response (% of control), % at 10 µM; bead flow cytometry, Alexa488-MEK5 binding to MEKK2 WT; actives lie on both sides; 290,000 compounds, 1.1% hits; AID 1531; in the data active means binding response below about 67% or above about 130%
MEKK2wt confirm: raises or lowers MEK5 binding to wildtype human MEKK2, retest; binding response (% of control), % at 10 µM; 5,900 compounds, 2.4% hits; shares compounds with MEKK3 PB1 HTS; bead flow cytometry, Alexa488-MEK5 binding to MEKK2 WT; actives lie on both sides; in the data active means binding response below about 16% or above about 210%; inactive means in between
MEKK2mut confirm: signal of MEK5 binding to mutant human MEKK2, retest. 5,900 compounds, 2% hits. AID 1893. bead flow cytometry, Alexa488-MEK5 binding to MEKK2 mutant. percent response, % at 10 µM. shares compounds with MEKK3 PB1 HTS; in the data active means percent response mostly above about 71%, no sharp cut-off; inactive means mostly below about 38%;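 further: higher means compound restores mutant binding toward wildtype level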
MEKK3-MEK5 inh: confirmation of inhibitors of MEK5 binding to human MEKK3. shares compounds with MEKK3 PB1 HTS. bead flow cytometry, Alexa488-MEK5 binding to MEKK3; hits give low values. binding response (% of control), % at 10 µM. 5,900 compounds, 1.8% hits. AID 1894;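 active means binding response below 72% of control, or above a set upper limit, though filed actives all read lower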;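 further: 100% = DMSO only wells and 0% = binding blocked by excess unlabeled MEK5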
Numbers without * were called inactive; ? = inconclusive; · = not tested or not shown; [ ] = dose if it differs, or a comment. In the library only some 2.6% were active in any assay of this set; here they are far more common.

SMILES	MEKK3 PB1 HTS	MEKK2 mut-MEK5	Lipid droplet	MEKK2wt PB1 HTS	MEKK2wt confirm	MEKK2mut confirm	MEKK3-MEK5 inh
Cc1cc(C)cc(NC(=O)COC(=O)CCc2ccc(S(=O)(=O)N3CCOCC3)cc2)c1	104	-1	21	98	·	·	·
Cc1nc(CNS(=O)(=O)c2ccc(F)cc2)cs1	105	9	-22	104	·	·	·
Cc1cccn2c(=O)c(/C=C(\C#N)C(=O)NC3CCS(=O)(=O)C3)c(Oc3ccc(F)cc3)nc12 (stereo not drawn)	104	6	4	107	·	·	·
COc1cc(SC)ccc1C(=O)N1CCCCCC1	125*	5	1	126	118	13	108
CCCCN(C)C(=O)C1CCN(Cc2cccnc2)CC1	112	27*	7	118	96	-5	102
CCOc1ccc(C2=C/C(=C/c3cccnc3)C(=O)O2)cc1	82*[inhibitor]	-2	10	84	37	-17	59*
CCc1ccc(C(O)(CNCc2ccccc2)c2ccccc2)cc1 (stereo not drawn)	111	26*	-3	120	114	9	106
O=C(N/C(=C\c1cccs1)C(=O)N1CCOCC1)c1ccco1	100	-3	10	96	·	·	·
CC(C)Nc1nc(NC(C)C)nc(Oc2ccc(/C=N/O)cc2)n1	124*	7	·	94	92	-8	94
O=C(Cn1cnc([N+](=O)[O-])n1)N/N=C/c1cc(Cl)ccc1O	135*	17	14	121	110	6	106
NNC(=O)c1cc2c(s1)-c1cc(Cl)ccc1SC2	102	3	20	99	·	·	·
Cc1ccccc1CN(C)CC(=O)Nc1c(C)cccc1C(C)C	72*[inhibitor]	-24	-9	71	107	4	104
O=C(C[n+]1ccc(CCSc2ccc(F)cc2)cc1)c1ccccc1	93	249*	7	61*	149	27	101
CCCCN=C1CC(C)(C)CC(=O)/C1=C(/O)CCCN1C(=O)c2ccccc2C1=O	98	-6	-11	97	·	·	·
O=C(Cc1c(F)c(F)c(F)c(F)c1F)Nc1nc(-c2ccccc2)cs1	102	5	-39	97	·	·	·
Cc1ccnc2nc(C(=O)NCc3ccccc3)nn12	102	-1	-6	100	·	·	·
Cc1csc2nc(NC(=O)c3ccccc3)sc(=O)c12	130*	27	-12	116	100	3	100
CN(CCOc1ccc(-c2ccn(S(=O)(=O)c3cccc4ccccc34)n2)cc1)c1ccccn1	1.0*[inhibitor]	-16	-52	2.0*[inhibitor]	100	0	105
CC1c2ccccc2N(NC(=O)Cc2ccccc2)C1C (stereo not drawn)	135*	28	-15	131	101	1	102
O=C(Nc1cccnc1)c1ccc(CN2CCc3ccccc3C2)cc1	102	2	·	103	·	·	·
Cc1ccccc1NC(=O)C(C)N1C(=O)c2ccccc2C1=O (stereo not drawn)	104	6	0	106	·	·	·
CCOC(=O)c1c(C)[nH]c(O)c1C=Nc1ccc(Cl)cc1	110	3	·	117	·	·	·
Cc1nc2ccccc2c2oc(C(=O)NCCCN3CCCC(C)C3)cc12 (stereo not drawn)	102	3	10	104	·	·	·
c1ccc(CSc2nnc3ccc(-c4cccs4)nn23)nc1	105	197*	22	92	98	1	102
O=C(OCC(=O)N1CCc2ccccc2C1)c1cc(=O)[nH]c2ccccc12	101	1	23	102	·	·	·
SMILES	MEKK3 PB1 HTS	MEKK2 mut-MEK5	Lipid droplet	MEKK2wt PB1 HTS	MEKK2wt confirm	MEKK2mut confirm	MEKK3-MEK5 inh
COc1cccc(-n2c([S-])c(C(=O)Nc3ccc(S(=O)(=O)N4CCOCC4)cc3)[n+]3cc(C(N)=O)ccc23)c1	96	-2	-15	96	·	·	·
CCC1CCCCN1C(=O)COc1c(Br)cc(Br)c2cccnc12 (stereo not drawn)	90	-12	-15	84	·	·	·
COC(=O)CCCC1=CC2=CC(=O)C(C)(OC(=O)c3cccs3)C(=O)C2=CN1C1CC1 (stereo not drawn)	122	4	-15	142*	100	-2	103
CN1CCN(C2=Cc3ccc(Cl)cc3Sc3ccc(F)cc32)CC1	114	27*	-6	150*	169	42	109
CCCNC(=O)C1(CC2CC(c3ccccc3)=NO2)CCN(C(=O)Cc2ccc(F)cc2)CC1 (stereo not drawn)	104	4	·	107	·	·	·
COc1ccc(S(=O)(=O)NCC2CCCN(Cc3ccccc3C)C2)cc1 (stereo not drawn)	105	2	-5	104	·	·	·
CCN(CC)C(=O)CC(c1cc(OC)c(OC)c(OC)c1)c1c(OC)cc(OC)c2c(-c3ccccc3)cc(=O)oc12 (stereo not drawn)	133*	-2	-18	160*	96	-6	97
CN1CCN(c2ccccc2NC(=O)c2cc3c(s2)-c2ccccc2OC3)CC1	101	21	1	146*	172	37	107
O=C(CN(C(=O)c1csnn1)c1ccc(Br)cc1)NC1CCCCC1	104	6	-27	104	·	·	·
Cc1ccccc1NC(=O)c1nc2nccc(C)n2n1	69*[inhibitor]	-3	-10	91	110	-2	102
O=c1oc2ccccc2c(NCc2ccccc2F)c1[N+](=O)[O-]	136*	-1	-21	105	115	9	107
O=C(OCc1cncs1)c1ccccc1	102	1	-10	102	·	·	·
NS(=O)(=O)c1ccc(NC(=O)c2c(F)cccc2Cl)cc1	131*	26	-13	130	106	-4	104
CCc1ccc2nc(N(CCCN(C)C)C(=O)c3ccc(S(=O)(=O)N4CCc5ccccc5C4)cc3)sc2c1	106	28*	-8	176*	197	60	96
Cc1c(C(=O)Nc2ccc(F)cc2)cn2c(nc3ccccc32)c1C#N	95	2	20	87	·	·	·
CCOc1ccc(C2N(c3cc(C)on3)C(=O)C3CCCN32)cc1OC (stereo not drawn)	-1.0*[inhibitor]	-17	·	-2.0*[inhibitor]	108	6	104
NC(=O)c1ccc(-n2nnnc2Oc2ccccc2)cc1	81*[inhibitor]	-9	14	83	103	4	105
CCCSc1nc2cc(S(=O)(=O)N3CCOCC3)ccc2n1CC	103	3	4	107	·	·	·
COc1ccc(Cc2nnc(NC(=O)Nc3ccccc3)s2)cc1OC	103	4	-1	103	·	·	·
COc1cccc(CC2(CO)CCCN(Cc3[nH]c4ccc(C)cc4c3C)C2)c1 (stereo not drawn)	105	46	-11	157*	140	24	103
CC(C)NC(=S)N1CCN(S(=O)(=O)c2cccc(C(F)(F)F)c2)CC1	97	-1	?	98	·	·	·
